Reference: PubChem BioAssay AID1424 (The Scripps Research Institute Molecular Screening Center, 2008)
The campaign covered roughly 220,000 compounds. About 390 (0.18%) were called active. What follows is part of a selection rich in actives, with near analogues and random picks from the rest. A number with no mark means an inactive call.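 Rule for the calls: active = activation above its plate's cutoff, the mean activation of test wells on that plate plus 3 SD (cut at about 19% in these data); inactive = the rest.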

tested on: transient receptor potential cation channel N1 (TRPN1/NompC), Danio rerio; assay: TRPN1 activation via calcium influx – cell-based, HEK293, calcium fluorescence, zebrafish, primary screen (AID 1424); conditions: HEK293 zebrafish TRPN1-YFP, Fluo-8 calcium fluorescence; at 3 µM; hits give high values; 100% = response to 87 µM carbachol;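 note: 0% = DMSO alone and 100% = 87 µM carbachol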
Method in brief: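 System: zebrafish TRPN1-YFP in HEK293 cells / Dosing: 3 µM single point / Timing: dye loading 1 h at 37 °C, then 30 min room temperature / Signal: Fluo-8 calcium fluorescence, excitation 470-495 nm, emission 515-575 nm / Read-out basis: percent activation from peak over basal fluorescence ratio, control-normalized / Control set: high carbachol 87 µM, low DMSO alone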

Compound	activation
Cc1ccc(Nc2cc(C)nc3c(C)ccc([N+](=O)[O-])c23)cc1	-2.21%
CCO/N=C(/C)c1c(O)cc(-c2ccccc2)n(-c2ccccc2)c1=O	0.61%
O=C(Cc1ncc(C(F)(F)F)cc1Cl)Nc1cccc(Br)c1	0.3%
COc1ccc(C(C)=O)cc1COc1ccc(Cl)c(C)c1	0.81%
CCOP(=O)(OCC)C(Nc1ccc([N+](=O)[O-])cc1)c1ccc(Cl)cc1 (configuration not stated)	-1.18%
COc1ccc(COC(=O)N/N=C(\C)CC(=O)Nc2ccc(Cl)cc2)cc1	-1.28%
CCOc1ccc2c(=O)c(-c3ccc4c(c3)OCCCO4)c(C)oc2c1	-1.72%
Cc1c(Cl)cccc1NC(=O)Nc1ccc(C(=O)N2CCCC2)cc1	-0.96%
CCOc1cc(/C=C(\C#N)c2nc(-c3cccs3)c(NC(C)=O)s2)ccc1O	26.9% (active)
O=C(NCCCN1CCN(c2ccc(F)cc2)CC1)Nc1ccc([N+](=O)[O-])cc1	10.4%
Cc1ccc(C(=O)Nc2nnc(-c3ccncc3)s2)o1	1.91%
CC(C[N+](C)(C)C)OC(N)=O (configuration not stated)	0.21%
CC(=O)Nc1ccc(CN2CCN(Cc3ccc(F)c(F)c3)C(CCO)C2)cc1 (configuration not stated)	2.06%
CC(CNS(=O)(=O)c1ccc(Br)cc1)CN(C)C (configuration not stated)	0.45%
CCC(C(=O)Nc1ccc2c(c1)OCCO2)c1ccccc1 (configuration not stated)	-0.31%
CCC(C(=O)OCC(=O)Nc1ccc(C(=O)Nc2ccc(OC)cc2)cc1)c1ccccc1 (configuration not stated)	2.79%
Cc1ccc(NC(=O)CN(C)CC(=O)Nc2cccc(F)c2)cc1[N+](=O)[O-]	8.52%
C=CCNC(=S)N1CCc2[nH]c3ccccc3c2C1	0.61%
Fc1ccc(NC(=S)N2CCc3[nH]c4ccccc4c3C2)cc1	3.02%

Compound	activation
Cc1ccccc1NC(=S)NNC(=O)c1cccc(Br)c1	2.03%
CC(C)(C)C(=O)CSc1nc2ccccc2o1	-0.66%
CN=C1C=C/C(=N/N=c2\ccn(O)cc2C)C=C1C	-3.14%
C=C(C)CNC(=S)N/N=C/c1ccccc1OCC(=O)O	1.26%
COc1ccccc1C1CC(=O)n2c(nc(-c3ccccc3)c2-c2ccccc2)S1 (configuration not stated)	-0.42%
CC1Cc2ccccc2N1CC(=O)Nc1ccc(S(N)(=O)=O)cc1 (configuration not stated)	1.19%
Cc1cc(C)c(OCCN2CC(C)OC(C)C2)c(Br)c1 (configuration not stated)	-2.75%
Cc1ccc(O)c(NC(=O)COc2cc(C)ccc2C)c1	-0.38%
COc1ccc(C(=O)N/N=C(\C)CC(=O)Nc2ccc(Cl)cn2)cc1	-1.34%
Cc1nn(C)cc1N1C(=O)c2cccc3c(N)ccc(c23)C1=O	23.7% (active)
O=C1CC(N2CCN(c3ccc(F)cc3)CC2)C(=O)N1c1ccccc1 (configuration not stated)	0.96%
NS(=O)(=O)c1ccc(NC(=O)COC(=O)c2c3c(nc4ccccc24)/C(=C\c2ccc4c(c2)OCO4)CCC3)cc1	47.9% (active)
COC(=O)c1ccc(C(NC(=O)OCc2ccccc2)/C(C)=C/[C@@H](C)C(=O)NCc2ccc(OC)c(OC)c2)cc1 (some centres not stated)	-0.55%
NC(=O)c1ccc(NC(=O)COC(=O)c2c3c(nc4ccccc24)/C(=C\c2ccc4c(c2)OCO4)CCC3)cc1	41.6% (active)
CCOc1ccccc1N1CN(Cc2ccccc2)CNC1=S	-0.98%
Cc1cc(=O)oc2cc(OCCC[n+]3ccccc3)ccc12	0.59%
N#C/C(=C/c1cccc([N+](=O)[O-])c1)c1nnc2n1CCCCC2	2.1%
CC1=NN(Cc2ccccc2)C(=O)/C1=C/c1ccc(N(C)C)cc1	-3.57%
CCOC(=O)/C(C#N)=C/c1ccc(N2CCCCC2)cc1	2.02%

Compound	activation
O=C(O)CCN(Cc1ccccc1)S(=O)(=O)c1c(Cl)cccc1Cl	0.3%
CCN(CC)c1ccc2cc(C(N)=O)/c(=N\NC(=O)c3ccncc3)oc2c1	31.1% (active)
O=C(O)c1cccc(N2C(=O)Nc3ccccc3N2O)c1	-0.51%
O=C(O)CCC(=O)Nc1nc2ccc([N+](=O)[O-])cc2s1	-0.08%
CC(=O)Nc1ccc(S(=O)(=O)Nc2ccc(-c3ccc4nnc(C)n4n3)cc2)cc1	0.58%
NS(=O)(=O)c1ccc(NC(=O)COC(=O)c2cc3ccccc3oc2=O)cc1	0.38%
O=C(CCc1ccccc1)Nc1ncc([N+](=O)[O-])s1	9.35%
COc1cc(-c2cc(C(=O)OCC(=O)Nc3ccc4c(c3)OCO4)c3ccccc3n2)cc(OC)c1OC	-1.87%
CC1=CC2=NC(=O)/C(=C/c3coc4ccccc4c3=O)C(=N)N2O1	35.5% (active)
O=C(CCNC(=O)Cn1ccc2ccccc2c1=O)NCCC1=CCCCC1	-0.5%
CSc1ncccc1C(=O)OCc1ccc(Br)cc1	-0.54%
O=C(NCCCn1ccnc1)C(=O)NCC1OCCN1S(=O)(=O)c1cc(F)ccc1F (configuration not stated)	1%
CN(C)c1ccnc2sc(C(=O)c3ccccc3)c(N)c12	-2.41%
CCn1c(CSc2ncccn2)nnc1SCC(=O)N1c2ccccc2CC1C (configuration not stated)	-0.46%
COc1cc(OC)cc(C(=O)N[C@H](C(=O)OCC(=O)NC(C)c2ccccc2)C(C)C)c1 (some centres not stated)	46.5% (active)
CC(C)OC(=O)CN1CCN(c2ccc(Cl)cc2)CC1	4.98%
COC(=O)c1cc(NC(=O)Cc2ccccc2[N+](=O)[O-])ccc1Cl	-1.23%
CCN1/C(=C/C(=S)Nc2ccccc2)Sc2ccccc21	-1.89%
CCN1CCC2(CC1)N=C(c1ccc(F)cc1)C(=S)N2C(=O)c1ccc(C)cc1	-0.33%
